B1: tRNA (parent)
chain: GUUCCGUUGGCGUAAUGGUAACGCGUCUCCCUCCUAAGGAGAAGACUGCGGGUUCGAGUCCCGUACGGAACG

Fewer inactive variants are shown than the library holds.

Variants of B1 are the subject of this data set. The experiment in a line: yeast fitness relative to wild type (ratio to wild type); higher = fitter; tRNA-Arg(CCU), competitive growth, 37 C, YPD. A digest of the protocol:
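Changes in genotype frequencies gave Darwinian fitness relative to wild type. Frequencies were read by 100-nucleotide paired-end sequencing of gene amplicons before and after pooled Saccharomyces cerevisiae strains, carrying tRNA-Arg(CCU) gene variants at the native locus, were competed in YPD at 37°C for 24 hours in six replicates. A genotype was kept only with ≥ 100 starting reads, and estimates < 0.5 were set to 0.5.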
In the case of GUUCCGUUGGCGAAAUGGUAACACGUCUCCCUCCUAAGGAGAAGACUGCGGGUUCGAGUCCCGUACCGAACG [U13A G23A G67C], the yeast fitness stood at 0.535.

Regarding GUUCCGUUGGCGAAAUGGUAACGCGUCUCCCUCCUAACGAGAAGACUGCGGGUUCGAGUCCCGUACGGCACG [U13A G38C A69C], the yeast fitness stood at 0.524.

In the case of GUUCCGUUGGCGAAAUGGUAACGCGUCUCCCUGCUAAGGAGAAGACUGCGGGUUCGAGUCCCGUACGGAACG [U13A C33G], the yeast fitness turned out to be 0.741.

For the variant GUUCCGUUGGCGAAAUGGUAACGCGUCUCCCUUCUAAGGAGAAGCGUGCGGGUUCGAGUCCCGUACGGUACG [U13A C33U A45C C46G A69U], the yeast fitness worked out at 0.579.

GUUCCGUUGGCGAAAUGGUAACGCGUCUCCGUCAUAAGGAGAAGACUGCGGGUUCGAGUCCCGUACGGAACG [U13A C31G C34A]: the yeast fitness worked out at 0.624.

Regarding GUUCCGUUGGCGAAAUGGUAACGCGUCUCCGUUCUACGGAGAAGACUGCGGGUUCGAGUCCCGUUCGGAACG [U13A C31G C33U A37C A65U], the yeast fitness was at most 0.5.

In the case of GUUCCGUUGGCGAAAUGCUAACGCGUCUCCCUCCUGAGGACAAGACUGCGGGUUCGAGUCCCGUACGGAACG [U13A G18C A36G G41C], the yeast fitness worked out at 0.706.

For GUUCCGUUGGCGAAAUGGUAACGCGUCUCCCUCCUAAGGAAAAGACUGCGGGUUCGAGUCCCGCACGGAGCG [U13A G41A U64C A70G], the yeast fitness is at most 0.5.

Take GUUCCGUUGGCGAAAUGGUAACGCGUCUCCCUACUAAGGAGAAGACUGCGGGUCCGAGUCCCGUACGGAACG [U13A C33A U54C]: the yeast fitness was at most 0.5.

For the variant GUUCCGUUGGCGAAAUGGUAACCCGUGUCCCUCCUAAGGAGAAGACUGCGGGUUCGAGUCCCGUACGGAACG [U13A G23C C27G], the yeast fitness is 0.504.

As for GUUCCGUUGGCGAAAUGGUAACGCGUCUCCCUCCUAAGGAGAAGACUGCGGGUUUGAACCCUGUACGGAACG [U13A C55U G58A U59C C62U], the yeast fitness was at most 0.5.

As to GUUCCGUUGGCGAAAUGGUAACGCGUCUCCCUACUUAGGAGAAGACUGCGGGUUCGAGUCCCGUACGCAACG [U13A C33A A36U G68C], the yeast fitness is at most 0.5.

As for GUUCCGUUGGCGAAAUGGUAACGCGUCUCCCUCCUAAGGAGAAGACUGAGGGUUCGAGUCCCAUACGGAACG [U13A C49A G63A], the yeast fitness was at most 0.5.

In the case of GUUCCGUUGGCGAAAUGGUAACGCGUCUCCCUCCUAAGGAGAAGACUGCGGGUUCGAGUCGCGUACGGAGCG [U13A C61G A70G], the yeast fitness is 0.6.

As to GUUCCGUUGGCGAAAUGGUAACGCGUCUCCCUCCUAAGGAGAAGACUGCGGGUUCGAGUUCCGUACGGAACG [U13A C60U], the yeast fitness came to 0.699.

On to GUUCCGUUGGCGAAAUGGUAACGCGUCUCCCUCCUAAGGAGAAGAAUGCGGGUUCGAGUCCCGCACGGAACG [U13A C46A U64C], for which the yeast fitness was found to be 0.609.

Turning to GUUCCGUUGGCGAAAUGGUAACGCGUCUCCCUCCUAAGGAAAAGACUACGGGCUCGAGUCCCGUACGGAACG [U13A G41A G48A U53C], the yeast fitness was at most 0.5.

Take GUUCCGUUGGCGAAAUGGUAACGCGUCUCCCUCCUAAGGAGAAGAAUGCGGGUUCGAGUCCCGUACGGAACG [U13A C46A]: the yeast fitness worked out at 0.979.

Regarding GUUCCGUUGGCGAAAUGGUAACGCGUCUCCCUCCUAAGGAGAAGAAUCCGGGUUCGAGUCCCGUACGGAACG [U13A C46A G48C], the yeast fitness worked out at 1.08.

On to GUUCCGUUGGCGAAAUGGUAACGCGUCUCCCUCUUAAGGUGAAGACUGCGGGUUCGAGUCCCGUCCGGAACG [U13A C34U A40U A65C], for which the yeast fitness is at most 0.5.

As to GUUCCGUUGGCGAAAUGGUAACGCGUCUCCCUCCUAAGCAGAAGACUGCGGGUUCGAGUCCCGUACGGAACG [U13A G39C], the yeast fitness is 0.779.

In the case of GUUCCGUUGGCGAAAUGCUAACGCGUUUCCCUCCUAAGGAGAAGACUGCGGGUCCGUGUCCCGUACGGAACG [U13A G18C C27U U54C A57U], the yeast fitness amounted to 0.561.

As to GUUCCGUUGGCGAAAUGGUAACGCGUCUCCCUCCUAAGGAGAAGACUGGGGGUUCGAGUCCCGUACGGAACG [U13A C49G], the yeast fitness came out at 1.01.

As to GUUCCGUUGGCGAAAUGGUAACGCCUAUCGCUCCUAAGGCGAAGACUGCGGGUUCGAGUUCCGUAGGGAACG [U13A G25C C27A C30G A40C C60U C66G], the yeast fitness was at most 0.5.

Regarding GUUCCGUUGGCGAAAUAGUAACGCGUCUCCCUCCUAAGGAGAAGACUGCGGGUUCGAGUCCCGUACGGAACG [U13A G17A], the yeast fitness was found to be 0.764.

Take GUUCCGUUGGCGAAAUGGUAACACGUCUCCCUCCGAAGGAGAAGACUGCGGGUUCGAGCCCCGUACGGAACG [U13A G23A U35G U59C]: the yeast fitness turned out to be 0.528.

As to GUUCCGUUGGCGAAAUGGUAACGCGUCUCCCUCCUAAGGAGAAGACUGCGGGUUCGAGUUCCGUACGGUACG [U13A C60U A69U], the yeast fitness was determined as 0.62.

Consider GUUCCGUUGGCGAAAUGGUAACGCGUCUCCCUACUUAGGAGAAGACUGCGGGUUCGAGUCCCGUACGGAACG [U13A C33A A36U], for which the yeast fitness is 0.544.

Regarding GUUCCGUUGGCGAAAUGGUAACGCGUCUCCCUUCUAAGGAGGAGACUGCGGCUUCGAGUCCCGUGCGGAACG [U13A C33U A42G G52C A65G], the yeast fitness was at most 0.5.

In the case of GUUCCGUUGGCGAAAUGGUAACGCGUCUCCCUCUUAAGGAGAAGACUGCGGGUUCGAGUCCCGUACGGAACG [U13A C34U], the yeast fitness worked out at 0.58.

As for GUUCCGUUGGCGAAAUGCUAACGCGUCUCCCUCCUGAGGACAAGACUGCGGGUUCGAGUCCCGUCCGGAACG [U13A G18C A36G G41C A65C], the yeast fitness is 0.544.

In the case of GUUCCGUUGGCGAAAUGCUAACGCGACUCCCUCCUAAGGAGAAGACUGCGGGUUCGAGUCCCGUACGGAACG [U13A G18C U26A], the yeast fitness is at most 0.5.

As to GUUCCGUUGGCGAAAUGGUAACGCGUCUCCCUCCUAAGAAGAAGGCUGCGGGUACGAGUCCCGUACGGAACG [U13A G39A A45G U54A], the yeast fitness was at most 0.5.

Consider GUUCCGUUGGCGAAAUGGUAACGCGUCUCUCUCCUAAGGAGAAGACAGCGGGUUCGAGAUCGGUAUGGAACG [U13A C30U U47A U59A C60U C62G C66U], for which the yeast fitness is 0.55.

For GUUCCGUUGGCGAAAUGGUAACGCGUCUCCAUCCUAAGGAGGAGACUGCGGGUUCGAGUCCCGUACAGUACG [U13A C31A A42G G67A A69U], the yeast fitness is at most 0.5.

Turning to GUUCCGUUGGCGAAAUCGUAACGCGUCUCCAUCCUAAGGAGAAGACUGCGGGUUCGAGUCCCGUACGGAACG [U13A G17C C31A], the yeast fitness was found to be 0.623.

On to GUUCCGUUGGCGAAAUGCUAACGCGUCUCCCUCCUGAGGACAAGACAGCGGGUUCGAGUCCCGUACGGAACG [U13A G18C A36G G41C U47A], for which the yeast fitness was at most 0.5.
